Experimental data published in ChEMBL document CHEMBL1129321, “Discovery of an orally active non-peptide fibrinogen receptor antagonist” (J Med Chem, 1996).

Tests used:
[1] = organism: Homo sapiens; assay: Inhibitory activity against aggregation of human platelets; type: functional, organism-based
Procedure, shortened: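 Human platelets were gel-filtered from PRP on Sepharose 2B and used at 3 × 10⁸ platelets/mL with 1 mg/mL fibrinogen. Compounds were added at 37 °C 2 min before activation with 10 µM ADP, with stirring at 1000 rpm at 37 °C. Aggregation was read as the maximal increase in light transmittance. IC50 is the mean over GFP from two to six donors.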

[2] = Oral bioavailability in dog; type: ADME, organism-based, Canis lupus familiaris; settings: in vivo
Procedure, shortened: (§1)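 Conscious dogs received compound intravenously and orally, and blood was sampled over time for plasma. Active plasma equivalents were measured by bioassay as inhibition of ¹²⁵I-fibrinogen binding to isolated, immobilized GPIIb/IIIa. Kinetic data points are means from four dogs.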

[3] = Half life from dog blood after intravenous administration at a dose of 0.3 mg/kg Expt-1; type: ADME, organism-based, Canis lupus familiaris; parameters: dose 0.3 mg/kg, route intravenous; procedure, shortened: as §1
[4] = Half life from dog blood after intravenous administration at a dose of 0.3 mg/kg Expt-2; type: ADME, organism-based, Canis lupus familiaris; parameters: dose 0.3 mg/kg, route intravenous; procedure, shortened: as §1
[5] = Half life from dog blood after oral administration at a dose of 3 mg/kg Expt-1; type: ADME, organism-based, Canis lupus familiaris; parameters: dose 3 mg/kg, route oral; procedure, shortened: as §1
[6] = Half life from dog blood after oral administration at a dose of 3 mg/kg Expt-2; type: ADME, organism-based, Canis lupus familiaris; parameters: dose 3 mg/kg, route oral; procedure, shortened: as §1
[7] = target: T1, Integrin alpha-IIb/beta-3 (Homo sapiens, UniProt P05106+P08514); assay: Inhibition of [125I]fibrinogen binding to ADP-activated human gel filtered platelets
T1 sequence (P05106 27-788 limits assumed): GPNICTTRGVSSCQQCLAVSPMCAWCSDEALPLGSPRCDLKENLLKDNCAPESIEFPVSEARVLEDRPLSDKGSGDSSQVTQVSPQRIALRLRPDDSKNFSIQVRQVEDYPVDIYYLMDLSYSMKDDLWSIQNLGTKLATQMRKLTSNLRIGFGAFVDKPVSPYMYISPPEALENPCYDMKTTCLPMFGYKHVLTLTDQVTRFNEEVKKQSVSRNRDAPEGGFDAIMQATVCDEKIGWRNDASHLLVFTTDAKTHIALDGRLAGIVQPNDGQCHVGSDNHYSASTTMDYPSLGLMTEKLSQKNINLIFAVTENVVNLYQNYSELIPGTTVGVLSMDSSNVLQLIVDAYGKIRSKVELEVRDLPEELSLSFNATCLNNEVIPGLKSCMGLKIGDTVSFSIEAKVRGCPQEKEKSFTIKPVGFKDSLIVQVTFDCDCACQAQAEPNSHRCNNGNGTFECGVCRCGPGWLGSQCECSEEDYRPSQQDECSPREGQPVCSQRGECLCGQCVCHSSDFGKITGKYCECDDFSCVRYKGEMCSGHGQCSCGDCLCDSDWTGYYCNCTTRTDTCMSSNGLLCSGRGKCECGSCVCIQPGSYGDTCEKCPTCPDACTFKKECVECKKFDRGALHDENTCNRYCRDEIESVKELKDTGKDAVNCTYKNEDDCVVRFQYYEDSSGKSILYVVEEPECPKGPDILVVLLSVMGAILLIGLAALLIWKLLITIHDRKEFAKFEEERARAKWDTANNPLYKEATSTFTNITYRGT
T1 sequence (P08514 32-887 limits assumed): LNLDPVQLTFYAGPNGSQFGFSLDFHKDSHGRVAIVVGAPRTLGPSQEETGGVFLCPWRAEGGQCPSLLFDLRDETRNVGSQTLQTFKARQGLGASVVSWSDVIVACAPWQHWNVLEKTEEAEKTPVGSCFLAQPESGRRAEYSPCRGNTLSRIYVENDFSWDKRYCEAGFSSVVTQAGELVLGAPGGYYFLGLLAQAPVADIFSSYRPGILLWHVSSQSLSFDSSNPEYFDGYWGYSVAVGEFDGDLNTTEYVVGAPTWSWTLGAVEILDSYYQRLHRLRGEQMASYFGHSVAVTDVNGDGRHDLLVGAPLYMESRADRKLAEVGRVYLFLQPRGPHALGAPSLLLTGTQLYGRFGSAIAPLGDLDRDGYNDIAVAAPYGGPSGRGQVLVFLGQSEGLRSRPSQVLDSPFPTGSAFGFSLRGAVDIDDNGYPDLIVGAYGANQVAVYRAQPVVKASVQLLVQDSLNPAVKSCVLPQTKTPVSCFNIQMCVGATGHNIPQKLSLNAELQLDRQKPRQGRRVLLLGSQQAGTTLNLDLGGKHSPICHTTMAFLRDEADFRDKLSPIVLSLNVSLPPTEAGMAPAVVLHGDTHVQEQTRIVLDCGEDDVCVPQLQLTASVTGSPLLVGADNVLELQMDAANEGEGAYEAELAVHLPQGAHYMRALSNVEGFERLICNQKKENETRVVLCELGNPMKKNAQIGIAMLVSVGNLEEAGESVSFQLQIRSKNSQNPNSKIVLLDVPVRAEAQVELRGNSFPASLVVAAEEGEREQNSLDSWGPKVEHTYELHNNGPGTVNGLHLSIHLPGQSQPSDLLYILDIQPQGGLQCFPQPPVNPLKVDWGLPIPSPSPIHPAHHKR
T1 sequence (P08514 891-1039 limits assumed): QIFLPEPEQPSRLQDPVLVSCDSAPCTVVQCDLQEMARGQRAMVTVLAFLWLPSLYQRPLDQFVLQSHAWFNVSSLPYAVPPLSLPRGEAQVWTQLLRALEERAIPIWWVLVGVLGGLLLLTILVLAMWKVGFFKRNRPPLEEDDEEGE

[8] = target: T1, Integrin alpha-IIb/beta-3; assay: Inhibition of [125I]fibrinogen binding to isolated GPIIb/IIIa; type: protein-complex assay
[9] = organism: Canis familiaris; assay: Inhibitory activity against dog platelet aggregation in GFP; type: functional, organism-based; settings: Canis lupus familiaris
[10] = organism: Homo sapiens; assay: Inhibitory activity against platelet rich plasma; type: functional, organism-based

Compound `C[C@@]1(c2ccc(C(=N)N)cc2)NC(=O)N(CC(=O)N[C@H](CC(=O)O)c2ccccc2)C1=O` has an IC50 [1] of 50000 nM.

`CCOC(=O)C[C@H](NC(=O)CN1C(=O)N[C@@](C)(c2ccc(C(=N)N)cc2)C1=O)c1ccccc1` [CARAFIBAN] showed a bioavailability [2] of 42%, a half-life [3] of 1.4 h and a half-life [4] of 0.8 h. For the same compound, the half-life [5] was 7.9 h and the half-life [6] was 9.9 h.

`N=C(N)NCCC[C@@H]1NC(=O)N(CC(=O)N[C@@H](CC(=O)O)C(=O)N[C@H](C(=O)O)c2ccccc2)C1=O` gave an IC50 [1] of 900 nM.

Compound `CC1(c2ccc(C(=N)N)cc2)NC(=O)N(CC(=O)NC(CC(=O)O)c2cccc3ccccc23)C1=O` (stereo unspecified) has an IC50 [1] of 300 nM.

For `C[C@]1(c2ccc(C(=N)N)cc2)NC(=O)N(CC(=O)N[C@@H](CC(=O)O)c2ccccc2)C1=O`, the IC50 [1] was 6000 nM.

Compound `CC1(c2ccc(C(=N)N)cc2)NC(=O)N(CC(=O)NC(CC(=O)O)c2cccnc2)C1=O` (stereo unspecified) has an IC50 [1] of 100 nM.

With `C[C@]1(c2ccc(C(=N)N)cc2)NC(=O)N(CC(=O)N[C@H](CC(=O)O)c2ccccc2)C1=O` the IC50 [1] was 5000 nM.

With `N=C(N)NCCC[C@@H]1NC(=O)N(CC(=O)N[C@@H](CC(=O)O)C(=O)N[C@@H](CO)C(=O)O)C1=O` the IC50 [1] was 10000 nM.

With `CC1(c2ccc(C(=N)N)cc2)NC(=O)N(CC(=O)NC(CC(=O)O)c2ccccc2)C1=O` (stereo unspecified) the bioavailability [2] was 5% and the IC50 [1] was 200 nM.

Compound `CC1(c2ccc(C(=N)N)cc2)NC(=O)N(CC(=O)NC(CC(=O)O)c2ccc3c(c2)OCO3)C1=O` (stereo unspecified) has an IC50 [1] of 80 nM.

In the case of `C[C@@]1(c2ccc(C(=N)N)cc2)NC(=O)N(CC(=O)N[C@@H](CC(=O)O)c2ccccc2)C1=O`, the bioavailability [2] is reported as 10%, the Ki [7] is reported as 9 nM and the Ki [8] is reported as 0.17 nM. The IC50 [9] was 100 nM, the IC50 [1] was 20 nM and the IC50 [10] was 100 nM.
